The source made the active and inactive calls. The rule behind the calls is not given here.
Legend:
Nucleic Acid [1] = test: Binding affinity to HIV 1 fluorescein-labeled SL3 RNA by fluorescence spectrometry; assay type: nucleic-acid assay, Human immunodeficiency virus 1; conditions: for Kd: read-out: Kd(app); for Activity: Human immunodeficiency virus 1
Method in brief: (§1)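 Fluorescence titration of 5′-fluorescein-labeled RNA (25 nM) in 10 mM Tris-HCl pH 7.4, 25 mM NaCl at 25 °C. Ligand is added stepwise until the signal plateaus, with 3–5 min equilibration per addition. Excitation is 490 nm; emission at 517 nm is used. Fraction bound is fit to a 1:1 model, or a 2:1 cooperative model for one ligand, to give apparent KD. Fluorescein-only and DMSO controls are run. SD is from at least three measurements.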

Nucleic Acid [2] = test: Binding affinity to double stranded RNA by fluorescence spectrometry; assay type: nucleic-acid assay; conditions: for Kd: read-out: Kd(app); method in brief: as §1
Nucleic Acid [3] = test: Binding affinity to single stranded RNA by fluorescence spectrometry; assay type: nucleic-acid assay; conditions: for Kd: read-out: Kd(app); method in brief: as §1
Nucleic Acid [4] = test: Inhibition of HIV1 [32P]-labeled SL3 RNA interaction with NCp at 1mM after 1 hr by electrophoretic gel mobility shift assay; assay type: nucleic-acid assay; conditions: Human immunodeficiency virus 1
Method in brief: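 Screen for single-point inhibition. Ligand is added at a final 1 mM to a preformed NCp7–SL3 RNA complex and incubated 1 h. Bound and free RNA are then resolved by gel mobility shift assay.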

Nucleic Acid [5] = test: Binding affinity to HIV 1 SL3 RNA by ITC analysis; assay type: nucleic-acid assay, Human immunodeficiency virus 1; conditions: read-out: Kd(app)
Method in brief: (§2)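 Isothermal titration calorimetry at 25 °C. Ligand at 1 mM is injected in 10 μL aliquots into 20 μM RNA. Both are in 10 mM sodium phosphate pH 7.4 with 10% DMSO. Injections last 24 s and are spaced 240 s apart. Heats are corrected with ligand-into-buffer controls. KD values come from a sequential two-site binding fit to heat versus ligand:RNA molar ratio. SD is from two measurements.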

Nucleic Acid [6] = test: Destabilization of HIV1 [32P]-labeled SL3 RNA-NCp complex assessed as displacement of NCp from SL3 RNA after 1 hr by electrophoretic gel mobility shift assay; assay type: nucleic-acid assay, Human immunodeficiency virus 1; conditions: for Ki: read-out: Ki(app)
Method in brief: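 Gel shift assay. Ligand is then added at rising concentrations for another 1 h. Samples are run on a 6% native gel at 4 °C. IC50 comes from a Hill fit of bound-RNA counts. Ki = IC50/(1+[PT]/KD). SD is from at least three experiments.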

Nucleic Acid [7] = test: Binding affinity to HIV 1 SL3 RNA assessed as second binding dissociation constant by ITC analysis; assay type: nucleic-acid assay, Human immunodeficiency virus 1; conditions: read-out: Kd(app)
Method in brief: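 ITC at 25 °C: ligand (1 mM) in 10 mM sodium phosphate pH 7.4 with 10% DMSO injected in 10 μL aliquots into 20 μM SL3 RNA in the same buffer. Injections lasted 24 s at 240 s spacing. Heats of ligand-into-buffer titrations were subtracted. Heat versus ligand:RNA molar ratio was fit to a sequential two-site model, with the second KD taken from the second site. Two measurements.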

Nucleic Acid [8] = test: Selectivity ratio of Kd for double stranded RNA to Kd for HIV 1 SL3 RNA; assay type: nucleic-acid assay
Nucleic Acid [9] = test: Selectivity ratio of Kd for single stranded RNA to Kd for HIV 1 SL3 RNA; assay type: nucleic-acid assay
Nucleic Acid [10] = test: Binding affinity to double stranded RNA by ITC analysis; assay type: nucleic-acid assay; conditions: read-out: Kd(app); method in brief: as §2
Nucleic Acid [11] = test: Binding affinity to single stranded RNA by ITC analysis; assay type: nucleic-acid assay; conditions: read-out: Kd(app); method in brief: as §2
Nucleic Acid [12] = test: Binding affinity to double stranded RNA assessed as second binding dissociation constant by ITC analysis; assay type: nucleic-acid assay; conditions: read-out: Kd(app); method in brief: as §2
Nucleic Acid [13] = test: Binding affinity to single stranded RNA assessed as second binding dissociation constant by ITC analysis; assay type: nucleic-acid assay; conditions: read-out: Kd(app); method in brief: as §2

In the case of `CNC(=O)c1cc2c(=O)n3cccc(C)c3nc2n(CCCO)c1=N`, the Kd (Nucleic Acid [1]) is reported as 3.5 µM, the Kd (Nucleic Acid [2]) is reported as 8.2 µM and the Kd (Nucleic Acid [3]) is reported as 9.5 µM.

For `CN1CCN(CCCN2c3ccccc3Sc3ccc(C(F)(F)F)cc32)CC1` [TRIFLUOPERAZINE], the Kd (Nucleic Acid [1]) was 1.7 µM, the Kd (Nucleic Acid [2]) was 2.19 µM and the Kd (Nucleic Acid [3]) was 2 µM.

With `Nc1c(S(=O)(=O)O)cc(Nc2cccc(S(N)(=O)=O)c2)c2c1C(=O)c1ccccc1C2=O` the inhibition (Nucleic Acid [4]) was “Active”.

Work on `Nc1c(S(=O)(=O)O)cc(Nc2ccc(S(N)(=O)=O)cc2)c2c1C(=O)c1ccccc1C2=O` yielded a Kd (Nucleic Acid [5]) of 11 µM, an IC50 (Nucleic Acid [6]) of 70 µM and a Ki (Nucleic Acid [6]) of 20 µM. The Kd (Nucleic Acid [7]) was 11000 µM.

`O=C(NC(=S)Nc1ccc(N2CCCC2)cc1)c1ccccc1[N+](=O)[O-]` was tested, and the Activity (Nucleic Acid [1]) was “inactive”.

In the case of `COc1ccc(N/C(S)=N/CCCn2ccnc2)cc1`, the Activity (Nucleic Acid [1]) is reported as “inactive”.

`N=C1NC(=O)/C(=C\c2ccc3ccccc3c2)S1` was tested, and the Kd (Nucleic Acid [1]) was 11 µM, the Kd (Nucleic Acid [2]) was 11.2 µM and the Kd (Nucleic Acid [3]) was 8.9 µM.

`O=C1NC(=S)NC(=O)C1=Cc1cn(-c2ccccc2)nc1-c1cc2c(ccc3ccccc32)oc1=O` was tested, and the Kd (Nucleic Acid [5]) was 68 µM, the IC50 (Nucleic Acid [6]) was 123 µM and the Ki (Nucleic Acid [6]) was 40 µM. For the same compound, the Kd (Nucleic Acid [7]) was 488 µM.

`O=C1NC(=S)N/C1=C/c1ccc2ccccc2c1` was tested, and the Kd (Nucleic Acid [1]) was 13.2 µM, the Kd (Nucleic Acid [2]) was 12 µM and the Kd (Nucleic Acid [3]) was 7.5 µM.

Compound `COc1ccc(NCc2ccc([N+](=O)[O-])s2)cc1OC` has a Kd (Nucleic Acid [1]) of 11.1 µM, a Kd (Nucleic Acid [2]) of 8.4 µM and a Kd (Nucleic Acid [3]) of 14 µM.

For `Nc1ccccc1NCCOc1ccccc1`, the Kd (Nucleic Acid [1]) was 51 µM, the Activity (Nucleic Acid [2]) was “Active” and the Activity (Nucleic Acid [3]) was “Active”.

Work on `O=C1c2ccccc2C(=O)c2c(NCCO)ccc(NCCO)c21` yielded an IC50 (Nucleic Acid [6]) of 700 µM, a Ki (Nucleic Acid [6]) of 200 µM and a Kd (Nucleic Acid [1]) of 1.1 µM. It also gave a Kd (Nucleic Acid [2]) of 3.2 µM and a Kd (Nucleic Acid [3]) of 2.2 µM.

With `CC1CCN(c2ccc(N)cc2)CC1` the Kd (Nucleic Acid [1]) was 44 µM, the Activity (Nucleic Acid [2]) was “Active” and the Activity (Nucleic Acid [3]) was “Active”.

For `O=C(Cc1ccccc1)Nc1ccc(N2CCCC2)cc1`, the Activity (Nucleic Acid [1]) was “inactive”.

`O=C1Oc2ccccc2C(=O)/C1=C/N1C(=O)N/C(=C\c2ccccc2O)C1=O` was tested, and the IC50 (Nucleic Acid [6]) was 340 µM, the Ki (Nucleic Acid [6]) was 110 µM and the inhibition (Nucleic Acid [4]) was “Active”.

With `O=[N+]([O-])c1ccc(SCCO)c2ncccc12` the Kd (Nucleic Acid [1]) was 90 µM, the Selectivity ratio (Nucleic Acid [8]) was over 12 and the Selectivity ratio (Nucleic Acid [9]) was over 7. The Kd (Nucleic Acid [2]) was over 1110 µM and the Kd (Nucleic Acid [3]) was over 604 µM.

Compound `Cc1cccn2c(=O)c3cc(C(=O)NCCN4CCOCC4)c(=N)n(Cc4cccnc4)c3nc12` has a Kd (Nucleic Acid [1]) of 5 µM, a Kd (Nucleic Acid [2]) of 8.3 µM and a Kd (Nucleic Acid [3]) of 11.8 µM.

In the case of `O=C(C[n+]1cccc(C(=O)N/N=C/c2ccc(Br)cc2)c1)c1ccccc1`, the Activity (Nucleic Acid [1]) is reported as “inactive”.

Work on `Cc1cccn2c(=O)c3cc(C(=O)N4CCN(C)CC4)c(=N)n(CC4CCCO4)c3nc12` (centres undefined) yielded a Kd (Nucleic Acid [5]) of 14.5 µM, a Kd (Nucleic Acid [10]) of 189 µM and a Kd (Nucleic Acid [11]) of 280 µM. For the same compound, the Kd (Nucleic Acid [12]) was 2400 µM, the Kd (Nucleic Acid [13]) was 12000 µM and the Kd (Nucleic Acid [1]) was 10 µM. The Selectivity ratio (Nucleic Acid [8]) was 13 and the Selectivity ratio (Nucleic Acid [9]) was 19.

`Cc1cccn2c(=O)c3cc(C(=O)NC(C)c4ccccc4)c(=N)n(CCOCCO)c3nc12` (centres undefined) showed a Kd (Nucleic Acid [1]) of 4.5 µM, a Kd (Nucleic Acid [2]) of 5.1 µM and a Kd (Nucleic Acid [3]) of 4.1 µM.

With `O=C(NN=Cc1ccc(Br)cc1)c1cc[n+](Cc2ccccc2)cc1` the Kd (Nucleic Acid [1]) was 33 µM, the Activity (Nucleic Acid [2]) was “Active” and the Activity (Nucleic Acid [3]) was “Active”.

From ChEMBL document CHEMBL2163322, “Identification of small molecule inhibitors of the HIV-1 nucleocapsid-stem-loop 3 RNA complex” (J Med Chem, 2012)
